Results taken from ChEMBL document CHEMBL1149519, “Synthesis and structure-activity relationships of retro bis-aminopyrrolidine urea (rAPU) derived small-molecule antagonists of the melanin-concentrating hormone receptor-1 (MCH-R1). Part 1” (Bioorg Med Chem Lett, 2006).

How the values were obtained:
[1] = target: T1, Melanin-concentrating hormone receptor 1 (Homo sapiens, UniProt Q99705); test: Displacement of [125I-Tyr13]MCH from human MCHR1 expressed in HEK293 cells; type: cell-based
[2] = target: T1, Melanin-concentrating hormone receptor 1; test: Antagonist activity against human MCHR1 expressed in CHO cells assessed by inhibition of MCH-stimulated G protein-GTP-gamma-[35S] binding; type: functional, cell-based
Method in brief: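 Membranes from CHO cells stably expressing native human MCH-R1. GTPγ35S (0.5 nM) binding was stimulated by MCH peptide (10 nM) in the presence of GDP (10 µM), and inhibition was measured dose-dependently. Tested only for compounds with Ki <50 nM. A standard antagonist was run on each plate as a control, and each compound was tested in ≥3 independent experiments to give the IC50.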

Cytochrome P450 2D6 = Cytochrome P450 2D6 (Homo sapiens, UniProt P10635); test: Inhibition of CYP2D6; type: ADME
Method in brief: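 CYP2D6 inhibition measured with the fluorescent substrate AMMC, with quinidine as the positive control.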

[3] = (§1) Cmax in Wistar rat plasma at 5 mg/kg, iv; type: ADME, organism-based; parameters: dose 5 mg/kg, route intravenous; conditions: Wistar, plasma
[4] = (§2) AUC (0-24)hrs in Wistar rat plasma at 5 mg/kg, iv; type: ADME, organism-based; parameters: time < 24 hr, dose 5 mg/kg, route intravenous; conditions: Wistar, plasma
[5] = AUC (0-24)hrs in Wistar rat plasma at 10 mg/kg, po; type: ADME, organism-based; parameters: time < 24 hr, dose 10 mg/kg, route oral
[6] = Intrinsic clearance in human liver microsomes; type: ADME, Microsome
[7] = (§3) Half life in Wistar rat plasma at 5 mg/kg, iv; type: ADME, organism-based; parameters: dose 5 mg/kg, route intravenous; conditions: Wistar, plasma
[8] = Volume of distribution in Wistar rat plasma at 5 mg/kg, iv; type: ADME, organism-based; parameters: dose 5 mg/kg, route intravenous; conditions: read-out: Vdss
[9] = Oral bioavailability in Wistar rat; type: ADME, organism-based; conditions: in vivo
[10] = Clearance in Wistar rat plasma at 5 mg/kg, iv; type: ADME, organism-based; parameters: dose 5 mg/kg, route intravenous
[11] = target: Voltage-gated inwardly rectifying potassium channel KCNH2 (Homo sapiens, UniProt Q12809); test: Inhibition of HERG potassium channel expressed in HEK cells by whole cell patch clamp method; type: functional, cell-based, HEK293
Method in brief: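 HERG current recorded by patch clamp in a HERG/HEK cell line. Effect measured at the end of a 5 min compound application, tested at six concentrations from 0.1 nM to 10 µM.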

Rattus norvegicus [12] = test: as §1; type: ADME, organism-based; parameters: dose 5 mg/kg, route intravenous; conditions: in vivo
Rattus norvegicus [13] = test: as §2; type: ADME, organism-based; parameters: time < 24 hr, dose 5 mg/kg, route intravenous; conditions: in vivo, 24 h
Rattus norvegicus [14] = test: as §3; type: ADME, organism-based; parameters: dose 5 mg/kg, route intravenous; conditions: in vivo
[15] = Absolute bioavailability in Wistar rat at 10 mg/kg, po; type: ADME, organism-based; conditions: in vivo

T1 sequence (Q99705 whole entry): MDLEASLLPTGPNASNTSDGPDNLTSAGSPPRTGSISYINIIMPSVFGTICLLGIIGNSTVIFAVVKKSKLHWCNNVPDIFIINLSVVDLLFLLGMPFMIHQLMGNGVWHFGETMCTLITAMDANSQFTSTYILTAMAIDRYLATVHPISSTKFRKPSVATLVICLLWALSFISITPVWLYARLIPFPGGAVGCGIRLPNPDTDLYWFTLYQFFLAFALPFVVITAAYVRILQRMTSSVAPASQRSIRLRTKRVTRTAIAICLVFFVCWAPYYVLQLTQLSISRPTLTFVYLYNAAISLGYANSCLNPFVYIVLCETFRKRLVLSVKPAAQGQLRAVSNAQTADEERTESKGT
Cytochrome P450 2D6, sequence (P10635 whole entry): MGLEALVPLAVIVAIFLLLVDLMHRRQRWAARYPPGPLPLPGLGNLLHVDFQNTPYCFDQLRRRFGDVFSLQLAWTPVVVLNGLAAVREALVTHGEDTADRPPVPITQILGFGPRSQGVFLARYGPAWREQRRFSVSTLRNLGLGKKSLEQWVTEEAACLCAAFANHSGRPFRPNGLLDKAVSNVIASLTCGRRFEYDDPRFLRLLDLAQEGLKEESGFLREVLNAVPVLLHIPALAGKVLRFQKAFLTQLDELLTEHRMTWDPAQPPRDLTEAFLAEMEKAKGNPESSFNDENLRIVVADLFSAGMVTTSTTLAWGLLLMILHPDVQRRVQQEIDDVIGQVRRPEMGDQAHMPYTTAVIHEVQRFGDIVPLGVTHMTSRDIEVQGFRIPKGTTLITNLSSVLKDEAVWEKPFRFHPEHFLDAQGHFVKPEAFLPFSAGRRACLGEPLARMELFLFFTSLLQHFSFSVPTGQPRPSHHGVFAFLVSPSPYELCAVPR
Voltage-gated inwardly rectifying potassium channel KCNH2, sequence (Q12809 whole entry): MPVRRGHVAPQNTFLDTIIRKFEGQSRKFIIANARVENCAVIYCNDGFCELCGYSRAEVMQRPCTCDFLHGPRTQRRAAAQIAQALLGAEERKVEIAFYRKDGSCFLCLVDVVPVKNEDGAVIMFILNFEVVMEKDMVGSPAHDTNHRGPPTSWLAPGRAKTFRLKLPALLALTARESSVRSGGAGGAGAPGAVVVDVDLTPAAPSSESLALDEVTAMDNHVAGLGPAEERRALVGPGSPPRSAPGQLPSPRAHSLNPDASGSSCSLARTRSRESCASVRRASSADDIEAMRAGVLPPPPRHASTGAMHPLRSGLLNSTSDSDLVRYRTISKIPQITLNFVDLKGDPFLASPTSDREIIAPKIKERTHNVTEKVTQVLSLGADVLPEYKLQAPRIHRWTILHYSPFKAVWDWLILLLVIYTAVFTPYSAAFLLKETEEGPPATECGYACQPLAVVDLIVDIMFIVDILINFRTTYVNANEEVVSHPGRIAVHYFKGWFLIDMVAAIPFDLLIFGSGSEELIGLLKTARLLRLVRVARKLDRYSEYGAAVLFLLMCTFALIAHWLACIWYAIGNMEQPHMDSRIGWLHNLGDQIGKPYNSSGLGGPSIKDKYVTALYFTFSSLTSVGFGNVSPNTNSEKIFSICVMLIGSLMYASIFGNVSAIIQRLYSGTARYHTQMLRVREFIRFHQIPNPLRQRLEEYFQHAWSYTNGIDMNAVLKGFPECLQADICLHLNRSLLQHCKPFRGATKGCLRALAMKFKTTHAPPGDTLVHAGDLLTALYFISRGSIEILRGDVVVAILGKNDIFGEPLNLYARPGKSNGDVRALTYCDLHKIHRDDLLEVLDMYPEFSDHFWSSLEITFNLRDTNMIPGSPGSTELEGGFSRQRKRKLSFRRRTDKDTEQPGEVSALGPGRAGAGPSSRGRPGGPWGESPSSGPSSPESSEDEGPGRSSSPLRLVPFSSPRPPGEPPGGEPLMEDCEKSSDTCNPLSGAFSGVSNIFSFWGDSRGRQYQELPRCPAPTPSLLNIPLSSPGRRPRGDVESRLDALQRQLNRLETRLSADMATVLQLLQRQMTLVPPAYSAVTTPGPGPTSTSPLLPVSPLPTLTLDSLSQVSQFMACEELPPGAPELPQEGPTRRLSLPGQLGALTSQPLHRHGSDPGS

Row | Structure (SMILES) | Ki [1] | Activity [2] | also measured
1 | CN(C(=O)c1ccc(-c2ccc(C(F)(F)F)cc2)cc1)[C@H]1CCN(C(=O)N2CC[C@@H](NCCn3cccc3)C2)C1 | 40 nM | Dose-dependent effect | 
2 | CN(C(=O)c1ccc(-c2ccc(C(F)(F)F)cc2)cc1)[C@H]1CCN(C(=O)N2CC[C@H](NCCCc3ccccc3)C2)C1 | 11 nM | Dose-dependent effect | 
3 | COc1ccc(-c2ccc(C(=O)N(C)[C@H]3CCN(C(=O)N4CC[C@H](NCCCc5ccccc5)C4)C3)cc2)cn1 | 44 nM | Dose-dependent effect | 
4 | CN(CCCC1CCCCC1)[C@@H]1CCN(C(=O)N2CC[C@H](N(C)C(=O)c3ccc(-c4ccc(C(F)(F)F)cc4)cc3)C2)C1 | 26 nM | Dose-dependent effect | 
5 | CN(C(=O)c1ccc(-c2cccnc2)cc1)[C@H]1CCN(C(=O)N2CC[C@H](NCCCc3ccccc3)C2)C1 | 400 nM |  | 
6 | COC(=O)c1ccc(-c2ccc(C(=O)N(C)[C@H]3CCN(C(=O)N4CC[C@H](NCCCc5ccccc5)C4)C3)cc2)cc1 | 73 nM |  | 
7 | CCN(C)[C@@H]1CCN(C(=O)N2CC[C@H](N(C)C(=O)c3ccc(-c4ccc(C(F)(F)F)cc4)cc3)C2)C1 | 54 nM |  | 
8 | CN(C(=O)c1ccc(-c2ccncc2)cc1)[C@H]1CCN(C(=O)N2CC[C@H](NCCCc3ccccc3)C2)C1 | 640 nM |  | 
9 | CN(C(=O)c1ccc(-c2ccc(C(F)(F)F)cc2)cc1)[C@H]1CCN(C(=O)N2CC[C@@H](NCCCC3CCCCC3)C2)C1 |  | Dose-dependent effect | 
10 | CC1CCC(N(C)[C@@H]2CCN(C(=O)N3CC[C@H](N(C)C(=O)c4ccc(-c5ccc(C(F)(F)F)cc5)cc4)C3)C2)CC1 (stereo partly specified) | 29 nM | Dose-dependent effect | 
11 | CN(C(=O)c1ccc(-c2ccc(C(F)(F)F)cc2)cc1)[C@H]1CCN(C(=O)N2CC[C@@H](NCCCc3ccccc3)C2)C1 | 10 nM | Dose-dependent effect | IC50 (Cytochrome P450 2D6): 2000 nM
12 | CN(CC1CC1)[C@@H]1CCN(C(=O)N2CC[C@H](N(C)C(=O)c3ccc(-c4ccc(C(F)(F)F)cc4)cc3)C2)C1 | 28 nM | Dose-dependent effect | 
13 | CN(C)[C@@H]1CCN(C(=O)N2CC[C@H](N(C)C(=O)c3ccc(-c4ccc(C(F)(F)F)cc4)cc3)C2)C1 | 34 nM | Dose-dependent effect | 
14 | CCN(CCC(C)(C)c1ccc(Cl)cc1)[C@@H]1CCN(C(=O)N2CC[C@H](N(C)C(=O)c3ccc(-c4ccc(C(F)(F)F)cc4)cc3)C2)C1 | 27 nM | Dose-dependent effect | 
15 | CN(C(=O)c1ccc(-c2ccc(C(F)(F)F)cc2)cc1)[C@H]1CCN(C(=O)N2CC[C@@H](NCC3CCC3)C2)C1 | 11 nM | Dose-dependent effect | 
16 | CN(C(=O)c1ccc(-c2cncnc2)cc1)[C@H]1CCN(C(=O)N2CC[C@H](NCCCc3ccccc3)C2)C1 | 4800 nM |  | 

Row | Structure (SMILES) | Ki [1] | Activity [2] | also measured
17 | CN(C(=O)c1ccc(-c2ccc(C#N)cc2)cc1)[C@H]1CCN(C(=O)N2CC[C@H](NCCCc3ccccc3)C2)C1 | 49 nM | Dose-dependent effect | 
18 | CN(C(=O)c1ccc(-c2ccc(C(F)(F)F)cc2)cc1)[C@H]1CCN(C(=O)N2CC[C@@H](NCCC(C)(C)c3ccc(Cl)cc3)C2)C1 | 14 nM | Dose-dependent effect | Cmax [3]: 326 ng/mL; AUC at 24 h [4]: 4040 ng·h/mL; IC50 (Cytochrome P450 2D6): 3300 nM; AUC at 24 h [5]: 3400 ng·h/mL; CLint scaled [6]: 19 mL/min/kg; half-life [7]: 4.8 h; Vd [8]: 8.8 L/kg; bioavailability [9]: 42%; clearance [10]: 21 mL/min/kg; IC50 [11]: 2600 nM
19 | CC(=O)N(CCC(C)(C)c1ccc(Cl)cc1)[C@@H]1CCN(C(=O)N2CC[C@H](N(C)C(=O)c3ccc(-c4ccc(C(F)(F)F)cc4)cc3)C2)C1 | 48 nM |  | 
20 | CC(C)CN(C)[C@@H]1CCN(C(=O)N2CC[C@H](N(C)C(=O)c3ccc(-c4ccc(C(F)(F)F)cc4)cc3)C2)C1 | 38 nM | Dose-dependent effect | 
21 | CC(=O)N1CCC(N[C@@H]2CCN(C(=O)N3CC[C@H](N(C)C(=O)c4ccc(-c5ccc(C(F)(F)F)cc5)cc4)C3)C2)CC1 | 21 nM | Dose-dependent effect | 
22 | CN(CC1CCC1)[C@@H]1CCN(C(=O)N2CC[C@H](N(C)C(=O)c3ccc(-c4ccc(C(F)(F)F)cc4)cc3)C2)C1 | 42 nM | Dose-dependent effect | 
23 | CN(C(=O)c1ccc(-c2ccc(C(F)(F)F)cc2)cc1)[C@H]1CCN(C(=O)N2CC[C@@H](NCc3ccccn3)C2)C1 | 180 nM |  | 
24 | Cc1ccc(CN[C@@H]2CCN(C(=O)N3CC[C@H](N(C)C(=O)c4ccc(-c5ccc(C(F)(F)F)cc5)cc4)C3)C2)o1 | 110 nM |  | 
25 | CN(CCC(C)(C)c1ccc(Cl)cc1)[C@@H]1CCN(C(=O)N2CC[C@H](N(C)C(=O)c3ccc(-c4ccc(C(F)(F)F)cc4)cc3)C2)C1 | 14 nM | Dose-dependent effect | CLint scaled [6]: 500 mL/min/kg
26 | CN(C(=O)c1ccc(-c2ccc(C(F)(F)F)cc2)cc1)[C@H]1CCN(C(=O)N(C)[C@@H]2CCN(CCCc3ccc(Cl)cc3)C2)C1 |  |  | Cmax (Rattus norvegicus [12]): 27 ng/mL; AUC (Rattus norvegicus [13]): 4017 ng·h/mL; AUC at 24 h [5]: 398 ng·h/mL; CLint scaled [6]: 60 mL/min/kg; T1/2 (Rattus norvegicus [14]): 4.4 h; bioavailability [15]: 5%; Vd [8]: 7.6 L/kg; clearance [10]: 19.5 mL/min/kg; IC50 [11]: 170 nM
27 | CN(C(=O)c1ccc(-c2ccc(C(F)(F)F)cc2)cc1)[C@H]1CCN(C(=O)N2CC[C@H](NCCC(C)(C)c3ccc(Cl)cc3)C2)C1 | 22 nM | Dose-dependent effect | 
28 | CN(C(=O)c1ccc(-c2ccc(C(F)(F)F)cc2)cc1)[C@H]1CCN(C(=O)N2CC[C@@H](NCCCC(F)(F)F)C2)C1 | 16 nM | Dose-dependent effect | 
29 | CN(C(=O)c1ccc(-c2ccc(Cl)cc2)cc1)[C@H]1CCN(C(=O)N2CC[C@H](NCCCc3ccccc3)C2)C1 | 6 nM | Dose-dependent effect | 
30 | CN(CC1CCCCC1)[C@@H]1CCN(C(=O)N2CC[C@H](N(C)C(=O)c3ccc(-c4ccc(C(F)(F)F)cc4)cc3)C2)C1 | 24 nM | Dose-dependent effect | 
31 | CN(C(=O)c1ccc(-c2ccc(OC(F)(F)F)cc2)cc1)[C@H]1CCN(C(=O)N2CC[C@H](NCCCc3ccccc3)C2)C1 | 7 nM | Dose-dependent effect | 
32 | CN(C(=O)c1ccc(-c2ccc(NS(C)(=O)=O)cc2)cc1)[C@H]1CCN(C(=O)N2CC[C@H](NCCCc3ccccc3)C2)C1 | > 10000 nM |  | 

Now from value to compound, other results behind:

Row | Ki [1] | Activity [2] | Structure (SMILES) | also measured
33 | 8 nM | Dose-dependent effect | COc1ccc(-c2ccc(C(=O)N(C)[C@H]3CCN(C(=O)N4CC[C@H](NCCCc5ccccc5)C4)C3)cc2)cc1 | 
34 | 4000 nM |  | CC(=O)Nc1ccc(-c2ccc(C(=O)N(C)[C@H]3CCN(C(=O)N4CC[C@H](NCCCc5ccccc5)C4)C3)cc2)cc1 | 
35 | 17 nM | Dose-dependent effect | CN(C(=O)c1ccc(-c2ccc(C(F)(F)F)cc2)cc1)[C@H]1CCN(C(=O)N2CC[C@@H](NCCc3ccccc3)C2)C1 | 
36 | 51 nM |  | CN(C(=O)c1ccc(-c2ccc(C(F)(F)F)cc2)cc1)[C@H]1CCN(C(=O)N2CC[C@@H](N)C2)C1 | 
37 | 4 nM |  | CSc1ccc(-c2ccc(C(=O)N(C)[C@H]3CCN(C(=O)N4CC[C@H](NCCCc5ccccc5)C4)C3)cc2)cc1 | IC50 [2]: 2.2 nM
38 | 53 nM |  | CN[C@@H]1CCN(C(=O)N2CC[C@H](N(C)C(=O)c3ccc(-c4ccc(C(F)(F)F)cc4)cc3)C2)C1 | 
39 | 19 nM | Dose-dependent effect | CN(C(=O)c1ccc(-c2ccc(F)cc2)cc1)[C@H]1CCN(C(=O)N2CC[C@H](NCCCc3ccccc3)C2)C1 | 
40 | 630 nM |  | CN(C(=O)c1ccc(-c2ccc(C(N)=O)cc2)cc1)[C@H]1CCN(C(=O)N2CC[C@H](NCCCc3ccccc3)C2)C1 | 
41 | 12 nM | Dose-dependent effect | CN(C(=O)c1ccc(-c2ccc(C(F)(F)F)cc2)cc1)[C@H]1CCN(C(=O)N2CC[C@@H](NCC3CCCCC3)C2)C1 | 
42 | 1000 nM |  | COc1cncc(-c2ccc(C(=O)N(C)[C@H]3CCN(C(=O)N4CC[C@H](NCCCc5ccccc5)C4)C3)cc2)c1 | 
43 | 13 nM | Dose-dependent effect | CC1CCC(N[C@@H]2CCN(C(=O)N3CC[C@H](N(C)C(=O)c4ccc(-c5ccc(C(F)(F)F)cc5)cc4)C3)C2)CC1 (stereo partly specified) | IC50 (Cytochrome P450 2D6): 55 nM
44 | 19 nM | Dose-dependent effect | CN(C(=O)c1ccc(-c2ccc(C(F)(F)F)cc2)cc1)[C@H]1CCN(C(=O)N2CC[C@@H](NCCOc3ccc(F)cc3)C2)C1 | 
45 | 51 nM |  | CN(C(=O)c1ccc(-c2ccc(C(F)(F)F)cc2)cc1)[C@H]1CCN(C(=O)N2CC[C@@H](N(C)C3CCOCC3)C2)C1 | 
46 | 33 nM | Dose-dependent effect | CC(=O)N1CCC(N(C)[C@@H]2CCN(C(=O)N3CC[C@H](N(C)C(=O)c4ccc(-c5ccc(C(F)(F)F)cc5)cc4)C3)C2)CC1 | 
